Experimental data as given in ChEMBL document CHEMBL4627381, “Licochalcone A Selectively Resensitizes ABCG2-Overexpressing Multidrug-Resistant Cancer Cells to Chemotherapeutic Drugs” (J Nat Prod, 2020).

What was measured:
[1] = target: T1, Broad substrate specificity ATP-binding cassette transporter ABCG2 (Homo sapiens, UniProt Q9UNQ0); test: Reversal of ABCG2 (unknown origin)-mediated multidrug resistance in human S1-M1-80 cells assessed as fold-change in mitoxantrone IC50 at 2 uM after 72 hrs by MTT assay relative to mitoxantrone IC50; assay type: cell-based; settings: s1-m1-80, 72 h
T1 sequence (Q9UNQ0 whole entry): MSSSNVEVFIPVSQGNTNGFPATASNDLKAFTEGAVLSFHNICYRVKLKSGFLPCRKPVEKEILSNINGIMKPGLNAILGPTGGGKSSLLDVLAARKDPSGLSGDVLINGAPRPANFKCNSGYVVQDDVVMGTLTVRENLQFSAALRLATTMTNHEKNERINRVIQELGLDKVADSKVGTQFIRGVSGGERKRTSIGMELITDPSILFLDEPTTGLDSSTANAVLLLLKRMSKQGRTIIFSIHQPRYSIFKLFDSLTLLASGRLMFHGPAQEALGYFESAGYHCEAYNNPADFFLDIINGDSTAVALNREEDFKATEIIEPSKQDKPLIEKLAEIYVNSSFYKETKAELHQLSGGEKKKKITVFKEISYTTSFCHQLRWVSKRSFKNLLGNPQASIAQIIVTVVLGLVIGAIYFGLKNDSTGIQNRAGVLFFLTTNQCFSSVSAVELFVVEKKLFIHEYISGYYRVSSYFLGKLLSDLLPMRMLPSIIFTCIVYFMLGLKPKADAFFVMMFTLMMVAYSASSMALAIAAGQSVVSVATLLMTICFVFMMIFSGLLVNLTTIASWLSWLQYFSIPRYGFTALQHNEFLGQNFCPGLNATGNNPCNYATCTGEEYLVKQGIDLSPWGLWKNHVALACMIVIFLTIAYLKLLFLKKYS
Method in brief: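 MTT readout in S1-M1-80 colon cancer cells (mitoxantrone-selected, held in 80 μM mitoxantrone, then drug-free 7 days before assay). Cells were seeded at 5000/well for 24 h, then given increasing mitoxantrone or topotecan with DMSO or non-toxic modulator for 72 h at 37 °C. IC50 came from fitted dose-response curves (at least three independent experiments). Fold-reversal = IC50 without modulator ÷ IC50 with modulator.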

S1 [2] = test: Effect on mitoxantrone-induced cytotoxicity against human S1 cells assessed as fold change in mitoxantrone IC50 at 1 uM after 72 hrs by MTT assay relative to mitoxantrone IC50; assay type: functional
Method in brief: (§1)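 Parental S1 colon and H460 lung cancer cells were exposed for 72 h to a mitoxantrone or topotecan concentration series, with or without modulator at 0.5–3.0 μM, and read by MTT. Fold-reversal is IC50 without modulator divided by IC50 with modulator, taken from dose-response curves of three independent experiments.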

LS180 = test: Upregulation of ABCB1 mRNA expression in human LS180 cells at 1 uM by […] relative to control; assay type: functional
S1 [3] = test: Effect on mitoxantrone-induced cytotoxicity against human S1 cells assessed as fold change in mitoxantrone IC50 at 3 uM after 72 hrs by MTT assay relative to mitoxantrone IC50; assay type: functional; method in brief: as §1
S1-M1-80 = test: Potentiation of topotecan-induced apoptosis in human S1-M1-80 cells harboring ABCG2 (unknown origin) assessed as necrotic cells at 10 uM incubated for 48 hrs by annexin V/propidium iodide staining based flow cytometry (reference value: 0.4%); assay type: functional
HEK293 [4] = test: Effect on etoposide-induced cytotoxicity against HEK293 cells assessed as fold change in etoposide IC50 at 0.5 uM after 72 hrs by CCK8 assay relative to etoposide IC50; assay type: cell-based; settings: human, hek293, 72 h
Method in brief: (§2)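 Reversal assay in parental pcDNA-HEK293 and transfected HEK293 lines (ABCB1 for colchicine, ABCC1 for etoposide, ABCG2 for mitoxantrone/topotecan). Substrate drug series was given with or without nontoxic modulator (0.5, 1.0, 2.0 or 3.0 μM) for 72 h, with a CCK-8 read-out. Fold-reversal is substrate IC50 without modulator divided by IC50 with modulator. Three independent experiments.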

NCI-H460 = test: Effect on mitoxantrone-induced cytotoxicity against human H460 cells assessed as fold change in mitoxantrone IC50 at 2 uM after 72 hrs by MTT assay relative to mitoxantrone IC50; assay type: functional; method in brief: as §1
HEK293 [5] = test: Effect on etoposide-induced cytotoxicity against HEK293 cells assessed as fold change in etoposide IC50 at 3 uM after 72 hrs by CCK8 assay relative to etoposide IC50; assay type: cell-based; settings: human, hek293, 72 h; method in brief: as §2
ABCG2 = target: T2, ABCG2 (Homo sapiens, UniProt Q9UNQ0); test: Modulation of ABCG2 (unknown origin) expressed in High Five insect cell vesicle membrane assessed as maximal stimulation of ATPase activity after 20 mins by colorimetric assay relative to baseline; settings: membrane vesicles of High Five insect cells expressing ABCG2, read-out: Activity
T2 sequence (Q9UNQ0 whole entry): T1 sequence (Q9UNQ0 whole entry)
Method in brief: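 Membrane vesicles from ABCG2-expressing High Five cells were incubated with LCA (0–390 μM) at 37 °C for 20 min in 50 mM MES-Tris pH 6.8 with ouabain, DTT, NaN3, EGTA and KCl, ±0.3 mM vanadate. Liberated Pi was read by molybdate/ascorbate colorimetry at 880 nm. Vi-sensitive activity = activity minus activity with vanadate; mean ± SD of three experiments.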

HEK293 [6] = test: Effect on topotecan-induced cytotoxicity against HEK293 cells assessed as fold change in topotecan IC50 at 1 uM after 72 hrs by CCK8 assay relative to topotecan IC50; assay type: cell-based; settings: human, hek293, 72 h; method in brief: as §2
HEK293 [7] = test: Effect on mitoxantrone-induced cytotoxicity against HEK293 cells assessed as fold change in mitoxantrone IC50 at 0.5 uM after 72 hrs by CCK8 assay relative to mitoxantrone IC50; assay type: cell-based; settings: human, hek293, 72 h; method in brief: as §2
HEK293 [8] = test: Effect on topotecan-induced cytotoxicity against HEK293 cells assessed as fold change in topotecan IC50 at 3 uM after 72 hrs by CCK8 assay relative to topotecan IC50; assay type: cell-based; settings: human, hek293, 72 h; method in brief: as §2
[9] = target: Multidrug resistance-associated protein 1 (Homo sapiens, UniProt P33527); test: Reversal of human ABCC1-mediated multidrug resistance in HEK293/MRP1 cells assessed as fold-change in etoposide IC50 at 1 uM after 72 hrs by CCK8 relative to etoposide IC50; assay type: cell-based
Method in brief: (§3)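 Cells were seeded at 5000/well for 24 h, then given colchicine, etoposide, mitoxantrone or topotecan ± non-toxic modulator (0.5–3.0 μM) for 72 h, with DMSO up to 0.5%. IC50 came from fitted curves (mean ± SD, three experiments). Fold-reversal = IC50 without modulator ÷ IC50 with modulator.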

[10] = target: ATP-dependent translocase ABCB1 (Homo sapiens, UniProt P08183); test: Reversal of human ABCB1-mediated multidrug resistance in HEK293/MDR19 cells assessed as fold change in colchicine IC50 at 2 uM after 72 hrs by CCK8 relative to colchicine IC50; assay type: cell-based; method in brief: as §3
HEK293 [11] = test: Cytotoxicity against HEK293 cells overexpressing human ABCG2 after 72 hrs by CCK8 assay; assay type: ADME, cell-based; settings: HEK293, 72 h
Method in brief: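 Cells seeded at 5000/well, allowed 24 h, then exposed to a concentration series for 72 h at 37 °C in DMSO vehicle (up to 0.5% v/v). HEK293 lines were read with CCK-8 and cancer lines with MTT. IC50 was taken from fitted dose-response curves over at least three independent experiments. Lines were kept drug-free for 7 days before assay.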

Sequence of Multidrug resistance-associated protein 1 (P33527 whole entry): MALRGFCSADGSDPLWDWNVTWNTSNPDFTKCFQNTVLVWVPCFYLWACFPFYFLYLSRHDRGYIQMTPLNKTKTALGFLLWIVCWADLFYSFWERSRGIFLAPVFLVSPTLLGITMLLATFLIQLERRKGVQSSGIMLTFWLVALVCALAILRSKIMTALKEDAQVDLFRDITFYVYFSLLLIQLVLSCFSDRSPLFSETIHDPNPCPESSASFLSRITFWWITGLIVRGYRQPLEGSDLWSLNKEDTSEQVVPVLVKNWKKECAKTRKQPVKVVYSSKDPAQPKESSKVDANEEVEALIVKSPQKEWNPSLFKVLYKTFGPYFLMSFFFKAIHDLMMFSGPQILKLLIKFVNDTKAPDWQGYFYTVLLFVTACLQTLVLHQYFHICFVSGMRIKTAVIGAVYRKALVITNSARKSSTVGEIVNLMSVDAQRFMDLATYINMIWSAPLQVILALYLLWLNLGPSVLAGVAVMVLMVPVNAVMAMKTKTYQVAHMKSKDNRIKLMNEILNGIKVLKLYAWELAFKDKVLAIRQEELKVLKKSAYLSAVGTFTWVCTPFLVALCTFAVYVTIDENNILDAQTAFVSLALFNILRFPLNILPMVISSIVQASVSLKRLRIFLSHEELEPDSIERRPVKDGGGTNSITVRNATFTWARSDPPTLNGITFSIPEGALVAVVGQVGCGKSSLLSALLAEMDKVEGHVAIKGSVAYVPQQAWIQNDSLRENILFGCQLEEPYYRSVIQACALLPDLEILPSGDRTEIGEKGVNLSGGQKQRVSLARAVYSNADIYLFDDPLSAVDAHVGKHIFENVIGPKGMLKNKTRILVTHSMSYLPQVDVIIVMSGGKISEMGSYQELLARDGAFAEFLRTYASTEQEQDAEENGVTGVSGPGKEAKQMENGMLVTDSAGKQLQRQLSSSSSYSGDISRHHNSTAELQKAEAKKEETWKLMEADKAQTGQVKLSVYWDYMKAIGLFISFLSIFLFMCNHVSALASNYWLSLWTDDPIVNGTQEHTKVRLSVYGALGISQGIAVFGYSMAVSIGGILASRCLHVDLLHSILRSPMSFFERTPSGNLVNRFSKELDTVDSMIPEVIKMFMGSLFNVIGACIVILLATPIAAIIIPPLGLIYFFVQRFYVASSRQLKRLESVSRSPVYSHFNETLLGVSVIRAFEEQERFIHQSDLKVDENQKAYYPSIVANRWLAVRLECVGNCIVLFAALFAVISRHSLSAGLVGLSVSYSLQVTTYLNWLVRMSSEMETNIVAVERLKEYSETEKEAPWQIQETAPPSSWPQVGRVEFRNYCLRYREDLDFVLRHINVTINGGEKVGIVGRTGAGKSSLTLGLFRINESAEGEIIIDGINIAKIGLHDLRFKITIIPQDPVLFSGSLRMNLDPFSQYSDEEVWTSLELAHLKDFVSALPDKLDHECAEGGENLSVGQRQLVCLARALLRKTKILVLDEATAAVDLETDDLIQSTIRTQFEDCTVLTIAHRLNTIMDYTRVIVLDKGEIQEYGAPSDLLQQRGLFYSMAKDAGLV
Sequence of ATP-dependent translocase ABCB1 (P08183 whole entry): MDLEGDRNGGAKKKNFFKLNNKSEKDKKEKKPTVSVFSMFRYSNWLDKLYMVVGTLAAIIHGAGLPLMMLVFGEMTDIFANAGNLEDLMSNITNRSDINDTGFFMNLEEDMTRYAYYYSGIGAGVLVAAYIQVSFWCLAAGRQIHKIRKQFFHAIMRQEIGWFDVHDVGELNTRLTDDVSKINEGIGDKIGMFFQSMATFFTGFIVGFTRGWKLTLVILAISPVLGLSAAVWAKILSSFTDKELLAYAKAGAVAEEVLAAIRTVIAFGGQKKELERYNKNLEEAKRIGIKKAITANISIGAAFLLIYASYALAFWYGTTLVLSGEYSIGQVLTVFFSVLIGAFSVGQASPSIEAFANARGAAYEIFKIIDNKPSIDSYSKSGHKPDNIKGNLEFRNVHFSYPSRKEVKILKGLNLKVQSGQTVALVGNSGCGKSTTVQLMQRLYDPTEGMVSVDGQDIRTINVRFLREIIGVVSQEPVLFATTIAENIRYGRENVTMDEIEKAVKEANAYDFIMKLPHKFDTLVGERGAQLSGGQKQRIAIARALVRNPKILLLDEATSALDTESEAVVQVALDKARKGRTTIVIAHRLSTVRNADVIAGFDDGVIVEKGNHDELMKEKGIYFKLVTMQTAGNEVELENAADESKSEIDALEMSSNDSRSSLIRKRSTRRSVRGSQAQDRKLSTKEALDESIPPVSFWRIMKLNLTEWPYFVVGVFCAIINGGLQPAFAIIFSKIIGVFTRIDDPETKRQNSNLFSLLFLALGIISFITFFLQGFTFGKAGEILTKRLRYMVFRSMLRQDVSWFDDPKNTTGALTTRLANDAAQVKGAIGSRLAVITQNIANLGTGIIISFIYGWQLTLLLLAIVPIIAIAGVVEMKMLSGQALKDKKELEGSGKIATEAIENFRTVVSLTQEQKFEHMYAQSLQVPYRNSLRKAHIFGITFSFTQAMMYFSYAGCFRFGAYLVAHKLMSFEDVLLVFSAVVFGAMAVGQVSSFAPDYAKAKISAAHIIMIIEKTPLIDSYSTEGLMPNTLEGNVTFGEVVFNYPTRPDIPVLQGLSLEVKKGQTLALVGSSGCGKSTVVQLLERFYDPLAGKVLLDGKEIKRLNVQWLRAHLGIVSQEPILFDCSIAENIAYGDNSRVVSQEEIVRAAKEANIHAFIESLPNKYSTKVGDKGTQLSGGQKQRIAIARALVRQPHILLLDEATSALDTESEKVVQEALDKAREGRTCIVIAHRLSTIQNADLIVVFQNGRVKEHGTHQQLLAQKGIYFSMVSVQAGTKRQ

## C=CC(C)(C)c1cc(/C=C/C(=O)c2ccc(O)cc2)c(OC)cc1O [LICOAGROCHACONE A]
[1]
  fold change (FC): 28
S1 [2]
  fold change (FC): 1.1
LS180
  fold change (FC): 2 - 6
S1 [3]
  fold change (FC): 1
S1-M1-80
  Activity: 0.8%
HEK293 [4]
  fold change (FC): 0.7
NCI-H460
  fold change (FC): 1.1
HEK293 [5]
  fold change (FC): 0.8
ABCG2
  Emax at 20 min: 150%
HEK293 [6]
  fold change (FC): 1
HEK293 [7]
  fold change (FC): 0.9
HEK293 [8]
  fold change (FC): 1
[9]
  fold change (FC): 1.3
[10]
  fold change (FC): 0.8
HEK293 [11]
  IC50: 10 to 50 µM
